Here are results for 18 compounds from ChEMBL document CHEMBL4673206, “Truncated Latrunculins as Actin Inhibitors Targeting Plasmodium falciparum Motility and Host Cell Invasion” (J Med Chem, 2016).

What is called EC50 is the midpoint of the concentration-response curve. In general, CC50 refers to the concentration that lowers cell viability or growth by half. Usually inhibition stands for the share of the control response that was lost under treatment. High values mean a response far below the control, low ones a response near the control.

Data set [1] can be described thus: Inhibition of actin polymerisation in trophozoite-stage of plasmodium falciparum infected in human erythrocytes assessed as parasite growth inhibition measured after 72 hrs by SYBR dye based FACSort flow cytometry analysis. In kind it is cell-based. The essentials:
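Mature pigmented trophozoites at 0.1% parasitemia, 2% hematocrit, exposed to compound over two invasion cycles for 72 h at 37°C. Fixed with 0.25% glutaraldehyde for 1 h at room temperature, washed, stained with SYBR green, and counted by flow cytometry. Triplicate wells.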
For orientation: A flow cytometer gives signals particle by particle.

Data set [2] can be described thus: Inhibition of actin polymerisation in Toxoplasma gondii RH infected in human HFF cells assessed as reduction in invasion incubated for 20 mins prior to infection in HFF cells followed by 1 hr incubation under 5% CO2 and subsequent incubation for 72 hrs in DMEM medium 5% CO2 by crystal violet staining based analysis.
Data set [3] can be described thus: Selectivity index, ratio of CC50 for cytotoxicity against human HepG2 cells to EC50 for inhibition of actin polymerisation in trophozoite-stage of plasmodium falciparum. The format is toxicity, cell-based. The following applies: read-out: Ratio CC50/EC50.
Data set [4] can be described thus: Selectivity index, ratio of CC50 for cytotoxicity against human HEK293 cells to EC50 for inhibition of actin polymerisation in trophozoite-stage of plasmodium falciparum. To be noted: read-out: Ratio CC50/EC50. In kind it is toxicity, cell-based.
The subject of the next data set is HepG2. Kind of data set: Cytotoxicity against human HepG2 cells assessed as reduction in cell viability incubated for 24 hrs by resazurin staining based assay. The following applies: hepg2, 24 h. The method in brief: (§1)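 HEK293 and HepG2 seeded at 3000 and 5000 cells/well in DMEM with 10% FBS and left to attach 24 h (37°C, 5% CO2). Compounds added as a 1:3 serial dilution from 100 µM top concentration (0.5% DMSO final, 5% FBS final) for 24 h. Resazurin 10 µM added, 3 h, fluorescence at 560/590. Viability normalised to untreated and 100 µM tamoxifen wells; triplicate wells.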
For orientation: Alamar Blue is a resazurin reagent that responds to reducing activity.

A further data set concerns HEK293. Kind of data set: Cytotoxicity against HEK293 cells assessed as reduction in cell viability incubated for 24 hrs by resazurin staining based assay. The following applies: human, hek293, 24 h. The method in brief: as §1
Data set [5] concerns G-actin polymerization. Put plainly: Inhibition of KMEI-induced pyrene-labelled G-actin polymerization (unknown origin) at 100 uM preincubated for 1 min followed by KMEI addition and measured at 15 secs interval for 90 mins by spectrofluorimetric analysis relative to control. The following applies: human, time 91 min. The method in brief: (§2)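 Converted to Mg2+ form with EGTA/MgCl2 for 2 min at room temperature; final actin 2.5 µM. Compound in DMSO added for 1 min, then polymerisation started with KMEI (50 mM KCl, 10 mM imidazole pH 7, 1 mM MgCl2, 1 mM EGTA). Fluorescence ex 365/em 407 nm read every 15 s for 90 min; triplicate.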

In data set [6] the test system is G-actin polymerization. Kind of data set: Inhibition of KMEI-induced pyrene-labelled G-actin polymerization (unknown origin) at 10 uM preincubated for 1 min followed by KMEI addition and measured at 15 secs interval for 90 mins by spectrofluorimetric analysis relative to control. The following applies: human, time 91 min. The essentials: as §2

SMILES strings stand for the structures. A value given as a limit tells only on which side of the number the result lay.

Consider `COc1ccc(CN2C(=O)SC[C@H]2C2(OC)CC(OC(=O)c3ccc(-c4cccs4)cc3)CCO2)cc1` (mixture of isomers), for which the concentration for a half-maximal effect (EC50) in data set [1] was determined as 24 µM.

Turning to `CCC/C=C/c1ccccc1C(=O)OC1CCOC(OC)([C@@H]2CSC(=O)N2Cc2ccc(OC)cc2)C1` (mixture of isomers), in data set [1], the concentration giving a half-maximal response (EC50) is 49 µM.

Turning to `COc1ccc(CN2C(=O)SC[C@H]2C2(OC)CC(OC(=O)C3CCCC3)CCO2)cc1` (mixture of isomers), the EC50 in data set [1] was 66 µM; in data set [2], greater than 100 µM.

Consider `COc1ccc(CN2C(=O)SC[C@H]2C2(OC)CC(OC(=O)c3cccc(-c4cccs4)c3)CCO2)cc1` (mixture of isomers), for which, in data set [1], the half-maximal effective concentration (EC50) worked out at 18 µM.

Consider `COc1ccc(CN2C(=O)SC[C@H]2C2(OC)CC(O)CCO2)cc1` (stereo not given in full), for which the 50% effective concentration (EC50) in data set [1] was greater than 100 µM.

For the compound `COc1ccc(CN2C(=O)SC[C@H]2C2(OC)CC(OC(=O)c3ccc(I)cc3)CCO2)cc1` (mixture of isomers), the concentration for a half-maximal effect (EC50) in data set [1] was determined as 49 µM.

Regarding `COc1ccc(CN2C(=O)SC[C@H]2C2(OC)CC(OC(=O)c3ccco3)CCO2)cc1` (mixture of isomers), the EC50 in data set [1] is 62 µM.

Regarding `COc1ccc(CN2C(=O)SC[C@H]2C2(OC)CC(OC(=O)c3ccccc3-c3cccc4ccccc34)CCO2)cc1` (mixture of isomers), the selectivity ratio in data set [3] turned out to be 15; in data set [4], 17. The figures for the half-maximal cytotoxic concentration (CC50) in the data set on HepG2 and in the data set with HEK293 were 90 µM and 99 µM, respectively. Besides, in the data set with G-actin polymerization [5], the inhibition at 1.5 h, 100 µM was less than 10%. This compound registered an inhibition at 1.5 h, 10 µM in the data set with G-actin polymerization [6] of less than 10%. The figures for the half-maximal effective concentration (EC50) in data set [1] and in data set [2] were 7 µM and 16 µM, respectively.

For `COc1ccc(CN2C(=O)SC[C@H]2C2(OC)CC(OC(=O)c3ccccc3I)CCO2)cc1` (mixture of isomers), the inhibition at 1.5 h, 100 µM in the data set on G-actin polymerization [5] was less than 10%. Moreover, the inhibition at 1.5 h, 10 µM with G-actin polymerization [6] was less than 10%. For the same compound, in data set [1], the EC50 amounted to 17 µM.

On to `COc1ccc(CN2C(=O)SC[C@H]2C2(OC)CC(OC(=O)c3cc(C)ccc3-c3cccs3)CCO2)cc1` (mixture of isomers), for which the 50% effective concentration (EC50) in data set [1] worked out at 10 µM.

Take `COc1ccc(CN2C(=O)SC[C@H]2C2(OC)CC(OC(=O)c3cccc(I)c3)CCO2)cc1` (mixture of isomers): in data set [1], the 50% effective concentration (EC50) stood at 49 µM.

Take `COc1ccc(CN2C(=O)SC[C@H]2C2(OC)CC(OC(=O)c3ccccc3)CCO2)cc1` (mixture of isomers): in data set [1], the EC50 came out at 31 µM.

`CCCCC(=O)OC1CCOC(OC)([C@@H]2CSC(=O)N2Cc2ccc(OC)cc2)C1` (mixture of isomers): the selectivity ratio in data set [3] and in data set [4] was 1 in each case. The 50% cytotoxic concentration (CC50) in the data set on HepG2 was determined as 111 µM; in the data set with HEK293, 103 µM. Also, the concentration giving a half-maximal response (EC50) in data set [1] was 66 µM; in data set [2], greater than 100 µM.

On to `COc1ccc(CN2C(=O)SC[C@H]2C2(OC)CC(OC(=O)c3ccccc3C3=CCCCC3)CCO2)cc1` (mixture of isomers), for which the selectivity ratio stood at 15 in data set [3] and 14 in data set [4]. For the same compound, the 50% cytotoxic concentration (CC50) in the data set with HepG2 turned out to be 123 µM; in the data set with HEK293, 109 µM. The compound also registered an inhibition at 1.5 h, 100 µM in the data set on G-actin polymerization [5] of less than 10%. The same compound registered an inhibition at 1.5 h, 10 µM in the data set with G-actin polymerization [6] of less than 10%. For the same compound, the EC50 worked out at 7 µM in data set [1] and 16 µM in data set [2].

For `COc1ccc(CN2C(=O)SC[C@H]2C2(OC)CC(OC(=O)c3ccc(C)cc3-c3cccs3)CCO2)cc1` (mixture of isomers), the EC50 in data set [1] is 15 µM.

Turning to `COc1ccc(CN2C(=O)SC[C@H]2C2(OC)CC(OC(=O)c3ccccc3-c3cccs3)CCO2)cc1` (mixture of isomers), the inhibition at 1.5 h, 100 µM in the data set on G-actin polymerization [5] was less than 10%. The inhibition at 1.5 h, 10 µM in the data set with G-actin polymerization [6] is less than 10%. Also, the figures for the concentration giving a half-maximal response (EC50) in data set [1] and in data set [2] were 7 µM and 19 µM, respectively.

Turning to `COc1ccc(CN2C(=O)SC[C@H]2C2(OC)CC(OC(=O)c3ccc(C)cc3-c3ccccc3)CCO2)cc1` (mixture of isomers), the 50% effective concentration (EC50) in data set [1] stood at 13 µM.

In the data set on G-actin polymerization [5], `C/C1=C/C(=O)O[C@@H]2C[C@@H](CC[C@H](C)/C=C\CC1)O[C@@](O)([C@@H]1CSC(=O)N1)C2` [LATRUNCULIN B] came in with an inhibition at 1.5 h, 100 µM of 100%. The same compound gave an inhibition at 1.5 h, 10 µM in the data set with G-actin polymerization [6] of 100%. Also, the EC50 in data set [1] is 44 µM.
